This note sets out measurements from ChEMBL document CHEMBL1221394, “Anti-AIDS agents 79. Design, synthesis, molecular modeling and structure-activity relationships of novel dicamphanoyl-2',2'-dimethyldihydropyranochromone (DCP) analogs as potent anti-HIV agents” (Bioorg Med Chem, 2010).

The subject of data set [1] is Human immunodeficiency virus 1. Nature of the data set: Antiviral activity against HIV1 3B infected in human H9 cells. The data set is classed as functional, organism-based. The following applies: Human immunodeficiency virus 1, 3B.
A short description of data set [2]: Therapeutic index, ratio of CC50 for human H9 cells to EC50 for HIV1 3B. The data set is classed as cell-based. The following applies: read-out: TI.
A short description of data set [3]: Therapeutic index, ratio of CC50 for human H9 cells to EC50 for HIV1 RTMDR1. The format is cell-based. The following applies: read-out: TI.
A short description of data set [4]: Solubility of the compound in water after 1 hr. The data set is classed as physicochemical. The following applies: HPLC grade water, 1 h. Summed up: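 Excess solid compound was added to HPLC-grade water and sonicated in an ultrasonic bath at room temperature for 1 h. Undissolved solid was removed with a PTFE syringe filter. Dissolved concentration was quantified by HPLC on a C18 column (2.1 mm × 100 mm) at a flow rate of 200 μL/min.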

Data set [5] relates to Human immunodeficiency virus 1. Briefly: Antiviral activity against HIV1 infected in human H9 cells. The format is functional, organism-based. The conditions noted are these: Human immunodeficiency virus 1, H9.
The subject of data set [6] is Human immunodeficiency virus 1. Nature of the data set: Antiviral activity against HIV1 RTMDR1 in human MT4 cells. The format is functional, organism-based. The following applies: Human immunodeficiency virus 1, RTMDR1, MT4.
Data set [7] relates to Human immunodeficiency virus 1. Briefly: Antiviral activity against HIV1 RTMDR1 in human TZM-b1 cells after 48 hrs by luciferase reporter gene assay. The format is functional, organism-based. The following applies: Human immunodeficiency virus 1, RTMDR1, TZM-b1, 48 h. Summed up:
(§1)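 Single-round infection of TZM-bl cells with 200 TCID50 virus mixed with test sample at eight 4-fold serial dilutions. Incubated 48 h, then luciferase reagent was added and luminescence read. IC50 is the concentration giving 50% reduction in RLU versus virus-control wells, after subtracting background RLU.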

A short description of data set [8]: Therapeutic index, ratio of IC50 for human TZM-b1 cells to EC50 for HIV1 RTMDR1. The format is cell-based. The conditions noted are these: read-out: TI. The gist of the method: (§2)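 Cytotoxicity was measured with the CytoTox-Glo kit following the manufacturer's instructions. Antiviral EC50 came from the single-round TZM-bl luciferase assay: 200 TCID50 virus, eight 4-fold sample dilutions, 48 h, and 50% RLU reduction versus virus control after background subtraction.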

Data set [9] is described as follows: Cytotoxicity against human TZM-b1 cells. The data set is classed as cell-based. The gist of the method: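 Cytotoxicity in TZM-bl cells read with the CytoTox-Glo luminescent assay, run according to the kit instructions.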
Data set [10] can be described thus: Therapeutic index, ratio of CC50 for human H9 cells to EC50 for HIV1. The data set is classed as cell-based. The following applies: read-out: TI.
Data set [11] in a line: Therapeutic index, ratio of IC50 for human TZM-b1 cells to EC50 for HIV1 NL4-3. The following applies: read-out: TI. The data set is classed as cell-based. The gist of the method:
as §2

For data set [12], the system named is Human immunodeficiency virus 1. Briefly: Antiviral activity against wild type HIV1 NL4-3 in human TZM-b1 cells after 48 hrs by luciferase reporter gene assay. The data set is classed as functional, organism-based. The following applies: Human immunodeficiency virus 1, NL4-3, TZM-b1, 48 h. Summed up:
as §1
(A reporter such as luciferase makes a cellular process visible.)

The structures appear in SMILES notation. pEC50, pIC50: −log10 of the molar value. Some results are limits rather than exact numbers.

As a reminder, the pEC50 is the EC50 on a negative log10 scale, so that one unit is a factor of ten. Lower therefore signals a large EC50. With `Cc1cc(=O)oc2c3c(ccc12)OC(C)(C)[C@H](OC(=O)[C@@]12CC[C@@](C)(C(=O)O1)C2(C)C)[C@@H]3OC(=O)[C@@]12CC[C@@](C)(C(=O)O1)C2(C)C`, the pEC50 in [1] was 8.23. Moreover, the selectivity ratio in [2] amounted to 6660.

The term solubility denotes how much of the substance goes into solution per volume. In general, pIC50 refers to −log10 of the IC50, conventionally taken in molar units. Regarding `CCc1cc(=O)c2ccc3c(c2o1)[C@@H](OC(=O)[C@@]12CC[C@@](C)(C(=O)O1)C2(C)C)[C@@H](OC(=O)[C@@]12CC[C@@](C)(C(=O)O1)C2(C)C)C(C)(C)O3`, the selectivity ratio in [3] came to 60; in data set [8], 60; in data set [10], 94; in data set [11], 94. For the same molecule, the solubility in [4] was less than 0.9 µg/mL. Besides, the pEC50 in data set [5] is 7.15; in [6], 6.96; in data set [7] it was 6.96; in data set [12], 7.15. The pIC50 in data set [9] is 5.18.
